# Experimental data: ChEMBL document CHEMBL4715714, “Design, synthesis and biological evaluation of thiosemicarbazones, hydrazinobenzothiazoles and arylhydrazones as anticancer agents with a potential to overcome multidrug resistance” (Eur J Med Chem, 2016)
# Calls of active or inactive are those of the source. The calls are words filed in the database; no cut-off is given here.
# Tests used:
# [1] = tested on: MES-SA; assay: Cytotoxicity against human MES-SA cells assessed as inhibition of cell proliferation incubated for 72 hrs by MTT assay; assay type: functional, cell-based
# Summary of the method: (§1)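 Cells were seeded (10000/well for A2780, 5000/well for MES-SA/Dx5 and KB-3-1/V1) and left to attach 12 h, then exposed to compound for 72 h. Medium was removed, and MTT (0.83 mg/mL) was added for 1 h at 37 °C. Cells were lysed in DMSO and absorbance read at 540 nm. Signal was corrected for unstained lysate background, normalized to untreated cells, and IC50 taken from a sigmoidal dose-response fit.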
# [2] = tested on: MES-SA/Dx5; assay: Cytotoxicity against human MES-SA/DX5 cells assessed as inhibition of cell proliferation incubated for 72 hrs by MTT assay; assay type: functional, cell-based; settings: for IC50: MES-SA/Dx5, 72 h; summary of the method: as §1
# [3] = tested on: MES-SA; assay: Cytotoxicity against human MES-SA cells transfected with mCherry fluorescent protein assessed as inhibition of cell proliferation incubated for 72 hrs by fluorescent assay; assay type: functional, cell-based; settings: Homo sapiens, MES-SA, 72 h; read-out: IC50
# Summary of the method: (§2)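 MES-SA and MES-SA/Dx5 cells were made to stably express mCherry by lentiviral transduction. Cells were seeded at 5000 (96-well) or 2500 (384-well) per well, allowed to attach 24 h, then treated with compound dilutions for 72 h. Viability was read as fluorescence, excitation 585 nm, emission 610 nm.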
# [4] = tested on: MES-SA/Dx5; assay: Cytotoxicity against human MES-SA/DX5 cells transfected with mCherry fluorescent protein assessed as inhibition of cell proliferation incubated for 72 hrs by fluorescent assay; assay type: functional, cell-based; settings: Homo sapiens, MES-SA/Dx5, 72 h; read-out: IC50; summary of the method: as §2
# [5] = tested on: KB 3-1; assay: Cytotoxicity against human KB-3-1 cells assessed as inhibition of cell proliferation incubated for 72 hrs by MTT assay; assay type: functional, cell-based; settings: for IC50: KB 3-1, 72 h; summary of the method: as §1
# [6] = tested on: KB-V1; assay: Cytotoxicity against human KB-V1 cells assessed as inhibition of cell proliferation incubated for 72 hrs by MTT assay; assay type: functional, cell-based; settings: for IC50: KB-V1, 72 h; summary of the method: as §1
# [7] = tested on: A2780; assay: Cytotoxicity against human A2780 cells assessed as inhibition of cell proliferation incubated for 72 hrs by MTT assay; assay type: functional, cell-based; settings: A2780, 72 h; summary of the method: as §1
# [8] = Cytotoxicity against human A2780adr cells assessed as inhibition of cell proliferation incubated for 72 hrs by MTT assay; assay type: functional, cell-based; settings: A2780 ADR; summary of the method: as §1
# [9] = tested on: MES-SA/Dx5; assay: Cytotoxicity against human MES-SA/DX5 cells incubated for 72 hrs in presence of efflux pump inhibitor, Tariquidar by MTT assay; assay type: functional, cell-based
# Summary of the method: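 Run as the 72 h MTT viability readout (12 h attachment, MTT 0.83 mg/mL for 1 h, DMSO lysis, A540), with the P-gp inhibitor Tariquidar at 1 µM co-present. IC50 came from sigmoidal fits of 2 to 4 independent experiments.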
# [10] = tested on: MES-SA/Dx5; assay: Reduction in P-gp expression in human MES-SA/DX5 cells at IC20 concentration incubated for 5 days by calcein-AM staining based flow cytometric analysis; assay type: functional, cell-based; settings: time 5.0 day
# Summary of the method: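 MES-SA/Dx5 cells were grown 5 days with compound at IC20 values calculated from viability assays, then recovered in drug-free medium refreshed every fifth day. At 80% confluency, cells were stained with Calcein AM with or without verapamil, with TO-PRO-3 excluding dead cells, and analysed by flow cytometry for the P-gp-negative fraction.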
# [11] = tested on: MES-SA/Dx5; assay: Reduction in P-gp expression in human MES-SA/DX5 cells measured after 5 rounds of treatment by DAPI staining based immunocytochemistry analysis; assay type: functional, cell-based
# Summary of the method: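 Treated cells were plated in chamber slides, fixed after 1 day in 4% paraformaldehyde for 15 min, and blocked 1 h (BSA, fish gelatin, goat serum, Triton X-100). They were stained with anti-P-gp MRK16 (1:500, 1 h), then PE goat anti-mouse IgG (1:250, 1 h), with DAPI 1 µM for 10 min. Imaging used fluorescence and confocal microscopy.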
# [12] = Selectivity ratio of IC50 for human MES-SA cells to IC50 for human MES-SA/DX5 cells incubated for 72 hrs by MTT assay; assay type: functional
# Summary of the method: (§3)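 The selectivity ratio is the IC50 in P-gp-negative parental cells divided by the IC50 in the P-gp-positive resistant partner.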
# [13] = Selectivity ratio of IC50 for human MES-SA cells transfected with mCherry to IC50 for human MES-SA/DX5 cells transfected with mCherry incubated for 72 hrs by fluorescent assay; assay type: functional
# [14] = Selectivity ratio of IC50 for human KB-3-1 cells to IC50 for human KB-V1 cells incubated for 72 hrs by MTT assay; assay type: functional; summary of the method: as §3
# [15] = Selectivity ratio of IC50 for human A2780 cells to IC50 for human A2780adr cells incubated for 72 hrs by MTT assay; assay type: functional; summary of the method: as §3
# [16] = tested on: MES-SA/Dx5; assay: Cytotoxicity against human MES-SA/DX5 cells transfected with mCherry fluorescent protein incubated for 72 hrs in presence of efflux pump inhibitor, Tariquidar by fluorescence assay; assay type: functional, cell-based
# Summary of the method: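 The mCherry-expressing cells (lentiviral) were seeded at 5000 or 2500 per well, attached for 24 h, and exposed 72 h to compounds with Tariquidar coadministered. Live-cell signal was fluorescence at 585 nm excitation and 610 nm emission.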
# [17] = tested on: KB-V1; assay: Cytotoxicity against human KB-V1 cells assessed as inhibition of cell proliferation incubated for 72 hrs in presence of efflux pump inhibitor, Tariquidar by MTT assay; assay type: functional, cell-based
# [18] = tested on: A2780 ADR; assay: Cytotoxicity against human A2780adr cells assessed as inhibition of cell proliferation incubated for 72 hrs in presence of efflux pump inhibitor, Tariquidar by MTT assay; assay type: functional, cell-based
# [19] = tested on: MES-SA; assay: Cytotoxicity against human MES-SA cells assessed as inhibition of cell proliferation at >=50 uM incubated for 72 hrs by MTT assay; assay type: functional, cell-based; settings: dose microM >=50, time 72.0 hrs; summary of the method: as §1
# [20] = tested on: MES-SA/Dx5; assay: Cytotoxicity against human MES-SA/DX5 cells assessed as inhibition of cell proliferation at >=50 uM incubated for 72 hrs by MTT assay; assay type: functional, cell-based; settings: dose microM >=50, time 72.0 hrs; summary of the method: as §1
# [21] = tested on: KB 3-1; assay: Cytotoxicity against human KB-3-1 cells assessed as inhibition of cell proliferation at >=50 uM incubated for 72 hrs by MTT assay; assay type: functional, cell-based; settings: dose microM >=50, time 72.0 hrs; summary of the method: as §1
# [22] = tested on: KB-V1; assay: Cytotoxicity against human KB-V1 cells assessed as inhibition of cell proliferation at >=50 uM incubated for 72 hrs by MTT assay; assay type: functional, cell-based; settings: dose microM >=50, time 72.0 hrs; summary of the method: as §1
# [23] = tested on: MES-SA; assay: Cytotoxicity against human MES-SA cells assessed as inhibition of cell proliferation at <50 uM incubated for 72 hrs by MTT assay; assay type: functional, cell-based; settings: dose microM <50, time 72.0 hrs; summary of the method: as §1
# [24] = tested on: MES-SA/Dx5; assay: Cytotoxicity against human MES-SA/DX5 cells assessed as inhibition of cell proliferation at <50 uM incubated for 72 hrs by MTT assay; assay type: functional, cell-based; settings: dose microM <50, time 72.0 hrs; summary of the method: as §1
structure (smiles),measurement,setting,value
O=C1Nc2ccccc2/C1=N/NC(=S)Nc1ccc([N+](=O)[O-])cc1,IC50,[1]; read-out: IC50,9.17 µM
same,IC50,[1]; read-out: pIC50 (converted),8.51 µM
same,IC50,[2]; read-out: IC50,4.74 µM
same,IC50,[2]; read-out: pIC50 (converted),4.68 µM
same,IC50,[3],15.8 µM
same,IC50,[4],7.55 µM
same,IC50,[5]; read-out: IC50,8.2 µM
same,IC50,[5]; read-out: pIC50 (converted),7.76 µM
same,IC50,[6]; read-out: IC50,4.58 µM
same,IC50,[6]; read-out: pIC50 (converted),4.47 µM
same,IC50,[7]; read-out: IC50,25.7 µM
same,IC50,[7]; read-out: pIC50 (converted),24.5 µM
same,IC50,[8]; read-out: IC50,8.78 µM
same,IC50,[8]; read-out: pIC50 (converted),8.91 µM
same,Activity,[9],inactive
same,inhibition,[10],Active
same,inhibition,[11],Active
same,Ratio IC50,[12],1.77
same,Ratio IC50,[13],3.55
same,Ratio IC50,[14],1.82
same,Ratio IC50,[15],2.98
same,Activity,[16],inactive
same,Activity,[17],inactive
same,Activity,[18],inactive
COc1ccc(NC(=S)NNc2nc3ccccc3s2)cc1,pIC50,[1],inactive
same,pIC50,[2],inactive
same,pIC50,[5],inactive
same,pIC50,[6],inactive
same,Activity,[19],inactive
same,Activity,[20],inactive
same,Activity,[21],inactive
same,Activity,[22],inactive
COc1ccc(NC(=S)NNC(=S)Nc2ccc(OC)cc2)cc1,pIC50,[1],inactive
same,pIC50,[2],inactive
same,Activity,[23],inactive
same,Activity,[24],inactive
